From ChEMBL document CHEMBL1240350, “In vitro activity of CEM-101 against Streptococcus pneumoniae and Streptococcus pyogenes with defined macrolide resistance mechanisms” (Antimicrob Agents Chemother, 2010)
In brackets after ≈: the same amount, converted by molar mass.

Assays:
Streptococcus pneumoniae [1] = experiment: Antibacterial activity against macrolide-susceptible Streptococcus pneumoniae 1077 after overnight incubation by agar dilution method; type: functional
Streptococcus pyogenes [2] = experiment: Antibacterial activity against macrolide-resistant Streptococcus pyogenes 2094 harboring erm(A) gene after 22 passages and 10 compound-free subculturing by retest method
Streptococcus pyogenes [3] = experiment: Antibacterial activity against Streptococcus pyogenes harboring erm(B) gene after overnight incubation by agar dilution method; type: functional
Outline: (§1)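 Clinical isolates collected 1998–2008, with macrolide-resistance genes confirmed by PCR. MICs by agar dilution on Mueller-Hinton agar with 5% sheep blood. Inoculum 10^4 CFU/spot, incubated overnight at 35°C in ambient air. S. pneumoniae ATCC 49619 was the quality-control strain in every run.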

Streptococcus pneumoniae [4] = experiment: Antibacterial activity against macrolide-susceptible Streptococcus pneumoniae after overnight incubation by agar dilution method; type: functional
Outline: (§2)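 Agar dilution MICs on Mueller-Hinton agar with 5% sheep blood. Inoculum 10^4 CFU/spot, incubated overnight at 35°C in ambient air. Clinical S. pneumoniae or group A streptococcal isolates; resistance genotypes (erm(B), erm(A), mef(A)/mef(E)) were assigned by PCR. S. pneumoniae ATCC 49619 served as QC strain in each run. Range, MIC50 and MIC90 reported per phenotype group.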

Streptococcus pneumoniae [5] = experiment: Antibacterial activity against macrolide-resistant Streptococcus pneumoniae 3009 harboring mutation in 23S rRNA after overnight incubation by agar dilution method; type: functional
Streptococcus pyogenes [6] = experiment: Antibacterial activity against macrolide-resistant Streptococcus pyogenes 237 harboring mutation in L4 ribosomal protein after 43 passages and 10 compound-free subculturing by retest method
Streptococcus pneumoniae [7] = experiment: Antibacterial activity against quinolone-resistant Streptococcus pneumoniae after overnight incubation by agar dilution method; type: functional
Outline: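 Agar dilution on Mueller-Hinton agar supplemented with 5% sheep blood. Inoculum 10^4 CFU/spot, incubated overnight at 35°C in ambient air. Test strains were clinical pneumococcal isolates. S. pneumoniae ATCC 49619 was included as the quality control strain in each run. MIC range, MIC50 and MIC90 were reported for each susceptibility category.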

Streptococcus pneumoniae [8] = experiment: Antibacterial activity against macrolide-susceptible Streptococcus pneumoniae 7127 harboring S20N mutation in L4 ribosomal protein and A105V mutation in L22 ribosomal protein after 15 passages and 10 compound-free subculturing by retest method; type: functional
Streptococcus pneumoniae [9] = experiment: Antibacterial activity against macrolide-resistant Streptococcus pneumoniae 2686 harboring mutation in L4 ribosomal protein after 22 passages and 10 compound-free subculturing by retest method; type: functional
Streptococcus pyogenes [10] = experiment: Antibacterial activity against macrolide-resistant Streptococcus pyogenes 2368 harboring erm(B) gene after 18 passages and 10 compound-free subculturing by retest method
Streptococcus pyogenes [11] = experiment: Antibacterial activity against macrolide-resistant Streptococcus pyogenes 2368 harboring erm(B) gene after overnight incubation by agar dilution method
Streptococcus pyogenes [12] = experiment: Antibacterial activity against macrolide-resistant Streptococcus pyogenes 2094 harboring erm(A) gene after 34 passages and 10 compound-free subculturing by retest method
Streptococcus pneumoniae [13] = experiment: Antibacterial activity against macrolide-susceptible Streptococcus pneumoniae 1077 after 43 passages and 10 compound-free subculturing by retest method; type: functional
Streptococcus pneumoniae [14] = experiment: Antibacterial activity against penicillin-intermediate Streptococcus pneumoniae after overnight incubation by agar dilution method; type: functional
Outline: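 Agar dilution on Mueller-Hinton agar supplemented with 5% sheep blood, inoculum 10^4 CFU/spot, read after overnight incubation at 35°C in ambient air. Clinical isolates with defined genotypes; S. pneumoniae ATCC 49619 quality control strain included in each run. MIC50/MIC90 are MICs inhibiting 50% and 90% of isolates.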

Streptococcus pneumoniae [15] = experiment: Antibacterial activity against macrolide-resistant Streptococcus pneumoniae 1635 harboring erm(A) gene after overnight incubation by agar dilution method; type: functional
Streptococcus pyogenes [16] = experiment: Antibacterial activity against macrolide-resistant Streptococcus pyogenes 2094 harboring erm(A) gene after 5 passages and 10 compound-free subculturing by retest method
Streptococcus pyogenes [17] = experiment: Antibacterial activity against macrolide-resistant Streptococcus pyogenes 2011 harboring mef(A) gene after overnight incubation by agar dilution method
Streptococcus pneumoniae [18] = experiment: Antibacterial activity against macrolide-resistant Streptococcus pneumoniae 1076 harboring erm(B) and mef(A) gene after 14 passages and 10 compound-free subculturing by retest method; type: functional
Outline: (§3)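 Multistep selection by daily serial passage in subinhibitory drug concentrations. Medium was cation-adjusted Mueller-Hinton broth plus 5% lysed horse blood. Each day the next inoculum came from the tube 1–2 dilutions below the MIC whose turbidity matched the growth control, for up to 50 days. Clone MICs by CLSI macrodilution; identity to the parent confirmed by SmaI PFGE.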

Streptococcus pyogenes [19] = experiment: Antibacterial activity against macrolide-susceptible Streptococcus pyogenes 2132 after 28 passages and 10 compound-free subculturing by retest method
Streptococcus pneumoniae [20] = experiment: Antibacterial activity against macrolide-resistant Streptococcus pneumoniae 24 harboring erm(B) gene after 14 passages and 10 compound-free subculturing by retest method; type: functional; outline: as §3
Streptococcus pneumoniae [21] = experiment: Antibacterial activity against macrolide-resistant Streptococcus pneumoniae 24 harboring erm(B) gene after overnight incubation by agar dilution method; type: functional
Streptococcus pyogenes [22] = experiment: Antibacterial activity against macrolide-resistant Streptococcus pyogenes 2368 harboring erm(B) gene after 6 passages and 10 compound-free subculturing by retest method
Streptococcus pneumoniae [23] = experiment: Antibacterial activity against Streptococcus pneumoniae harboring mutation in 23S rRNA after overnight incubation by agar dilution method; type: functional; outline: as §1
Streptococcus pyogenes [24] = experiment: Antibacterial activity against macrolide-resistant Streptococcus pyogenes 2011 harboring mef(A) gene after 35 passages and 10 compound-free subculturing by retest method
Streptococcus pyogenes [25] = experiment: Antibacterial activity against macrolide-resistant Streptococcus pyogenes harboring erm(A) gene after overnight incubation by agar dilution method; type: functional; outline: as §2
Streptococcus pyogenes [26] = experiment: Antibacterial activity against macrolide-resistant Streptococcus pyogenes 237 harboring mutation in L4 ribosomal protein after 50 passages following overnight incubation by agar dilution method
Streptococcus pyogenes [27] = experiment: Antibacterial activity against Streptococcus pyogenes harboring mutation in L4 ribosomal protein after overnight incubation by agar dilution method; type: functional; outline: as §1
Streptococcus pneumoniae [28] = experiment: Antibacterial activity against macrolide-susceptible Streptococcus pneumoniae 1077 after 29 passages and 10 compound-free subculturing by retest method; type: functional
Streptococcus pneumoniae [29] = experiment: Antibacterial activity against Streptococcus pneumoniae harboring erm(B) and mef(A) gene after overnight incubation by agar dilution method; type: functional; outline: as §1
Streptococcus pyogenes [30] = experiment: Antibacterial activity against macrolide-susceptible Streptococcus pyogenes 2132 after 50 passages following overnight incubation by agar dilution method
[31] = Streptococcus pneumoniae, 24, read-out: MIC

Compound: CC[C@H]1OC(=O)[C@H](C)[C@@H](O[C@H]2C[C@@](C)(OC)[C@@H](O)[C@H](C)O2)[C@H](C)[C@@H](O[C@@H]2O[C@H](C)C[C@H](N(C)C)[C@H]2O)[C@](C)(O)C[C@@H](C)CN(C)[C@H](C)[C@@H](O)[C@]1(C)O [AZITHROMYCIN]
- MIC (Streptococcus pneumoniae [1]): 0.03 µg/mL (≈ 0.0401 µM)
- MIC (Streptococcus pyogenes [2]): > 64 µg/mL
- MIC50 (Streptococcus pyogenes [3]): > 64 µg/mL
- MIC90 (Streptococcus pyogenes [3]): > 64 µg/mL
- MIC50 (Streptococcus pneumoniae [4]): 0.125 µg/mL (≈ 0.167 µM)
- MIC (Streptococcus pneumoniae [5]): > 64 µg/mL
- MIC (Streptococcus pyogenes [6]): 8 µg/mL (≈ 10.7 µM)
- MIC50 (Streptococcus pneumoniae [7]): 0.125 µg/mL (≈ 0.167 µM)
- MIC (Streptococcus pneumoniae [8]): > 64 µg/mL
- MIC (Streptococcus pneumoniae [9]): > 64 µg/mL
- MIC (Streptococcus pyogenes [10]): > 64 µg/mL
- MIC (Streptococcus pyogenes [11]): > 64 µg/mL
- MIC (Streptococcus pyogenes [12]): 16 µg/mL (≈ 21.4 µM)
- MIC (Streptococcus pneumoniae [13]): 0.03 µg/mL (≈ 0.0401 µM)
- MIC50 (Streptococcus pneumoniae [14]): > 64 µg/mL
- MIC90 (Streptococcus pneumoniae [14]): > 64 µg/mL
- MIC (Streptococcus pneumoniae [15]): 2 µg/mL (≈ 2.67 µM)
- MIC (Streptococcus pyogenes [16]): > 64 µg/mL
- MIC (Streptococcus pyogenes [17]): 4 µg/mL (≈ 5.34 µM)
- MIC (Streptococcus pneumoniae [18]): > 64 µg/mL
- MIC (Streptococcus pyogenes [19]): 1 µg/mL (≈ 1.34 µM)
- MIC (Streptococcus pneumoniae [20]; [31]): > 64 µg/mL
- MIC (Streptococcus pneumoniae [21]): > 64 µg/mL
- MIC (Streptococcus pyogenes [22]): > 64 µg/mL
- MIC (Streptococcus pneumoniae [23]): 32 µg/mL (≈ 42.7 µM)
- MIC (Streptococcus pyogenes [24]): 16 µg/mL (≈ 21.4 µM)
- MIC50 (Streptococcus pyogenes [25]): 16 µg/mL (≈ 21.4 µM)
- MIC90 (Streptococcus pyogenes [25]): > 64 µg/mL
- MIC (Streptococcus pyogenes [26]): 8 µg/mL (≈ 10.7 µM)
- MIC (Streptococcus pyogenes [27]): 2 µg/mL (≈ 2.67 µM)
- MIC (Streptococcus pneumoniae [28]): > 64 µg/mL

Compound: CC[C@H]1OC(=O)[C@@](C)(F)C(=O)[C@H](C)[C@@H](O[C@@H]2O[C@H](C)C[C@H](N(C)C)[C@H]2O)[C@](C)(OC)C[C@@H](C)C(=O)[C@H](C)[C@H]2N(CCCCn3cc(-c4cccc(N)c4)nn3)C(=O)O[C@]12C [SOLITHROMYCIN]
- MIC (Streptococcus pneumoniae [1]): 0.008 µg/mL (≈ 0.00947 µM)
- MIC (Streptococcus pyogenes [2]): 0.03 µg/mL (≈ 0.0355 µM)
- MIC50 (Streptococcus pneumoniae [29]): 0.125 µg/mL (≈ 0.148 µM)
- MIC90 (Streptococcus pneumoniae [29]): 0.25 µg/mL (≈ 0.296 µM)
- MIC50 (Streptococcus pyogenes [3]): 0.5 µg/mL (≈ 0.592 µM)
- MIC90 (Streptococcus pyogenes [3]): 1 µg/mL (≈ 1.18 µM)
- MIC50 (Streptococcus pneumoniae [4]): 0.008 µg/mL (≈ 0.00947 µM)
- MIC90 (Streptococcus pneumoniae [4]): 0.015 µg/mL (≈ 0.0178 µM)
- MIC (Streptococcus pneumoniae [5]): 0.016 µg/mL (≈ 0.0189 µM)
- MIC (Streptococcus pyogenes [6]): 0.03 µg/mL (≈ 0.0355 µM)
- MIC50 (Streptococcus pneumoniae [7]): 0.008 µg/mL (≈ 0.00947 µM)
- MIC90 (Streptococcus pneumoniae [7]): 0.06 µg/mL (≈ 0.071 µM)
- MIC (Streptococcus pneumoniae [8]): 0.008 µg/mL (≈ 0.00947 µM)
- MIC (Streptococcus pneumoniae [9]): 1 µg/mL (≈ 1.18 µM)
- MIC (Streptococcus pyogenes [10]): 8 µg/mL (≈ 9.47 µM)
- MIC (Streptococcus pyogenes [11]): 1 µg/mL (≈ 1.18 µM)
- MIC (Streptococcus pyogenes [12]): 0.03 µg/mL (≈ 0.0355 µM)
- MIC (Streptococcus pneumoniae [13]): 0.06 µg/mL (≈ 0.071 µM)
- MIC50 (Streptococcus pneumoniae [14]): 0.03 µg/mL (≈ 0.0355 µM)
- MIC90 (Streptococcus pneumoniae [14]): 0.25 µg/mL (≈ 0.296 µM)
- MIC (Streptococcus pneumoniae [15]): 0.008 µg/mL (≈ 0.00947 µM)
- MIC (Streptococcus pyogenes [30]): 0.016 µg/mL (≈ 0.0189 µM)
- MIC (Streptococcus pyogenes [16]): 0.016 µg/mL (≈ 0.0189 µM)
- MIC (Streptococcus pneumoniae [18]): 2 µg/mL (≈ 2.37 µM)
- MIC (Streptococcus pyogenes [19]): 0.016 µg/mL (≈ 0.0189 µM)
- MIC (Streptococcus pneumoniae [20]): 0.06 µg/mL (≈ 0.071 µM)
- MIC (Streptococcus pneumoniae [20]; [31]): 0.06 µg/mL (≈ 0.071 µM)
- MIC (Streptococcus pneumoniae [21]): 0.004 µg/mL (≈ 0.00473 µM)
- MIC (Streptococcus pyogenes [22]): 0.5 µg/mL (≈ 0.592 µM)
- MIC (Streptococcus pneumoniae [23]): 0.002 µg/mL (≈ 0.00237 µM)
- MIC (Streptococcus pyogenes [24]): 0.06 µg/mL (≈ 0.071 µM)
- MIC50 (Streptococcus pyogenes [25]): 0.03 µg/mL (≈ 0.0355 µM)
- MIC90 (Streptococcus pyogenes [25]): 0.125 µg/mL (≈ 0.148 µM)
- MIC (Streptococcus pyogenes [27]): 0.06 µg/mL (≈ 0.071 µM)
- MIC (Streptococcus pneumoniae [28]): 0.03 µg/mL (≈ 0.0355 µM)
